From ChEMBL document CHEMBL1938288, “Discovery, synthesis, and pharmacological evaluation of spiropiperidine hydroxamic acid based derivatives as structurally novel histone deacetylase (HDAC) inhibitors” (J Med Chem, 2011) come the findings set out here.

Calls of active or inactive are those of the source. No cut-off for these calls is given here.

Data set [1] in a line: Tmax in CD1 mouse at 5 mg/kg, iv and 15 mg/kg, po. The conditions noted are these: in vivo. It is filed as ADME, organism-based. Summed up:
(§1)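 Single dose to male CD-1 mice, either iv at 5 mg/kg or oral at 15 mg/kg. Plasma pharmacokinetic parameters were calculated from these dosings.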

Data set [2] in a line: Elimination half life in CD1 mouse at 5 mg/kg, iv and 15 mg/kg, po. Format: ADME, organism-based. Particulars: in vivo, read-out: beta t1/2 (converted). Summed up: as §1
The test system of data set [3] is Mus musculus. The experiment in a line: Toxicity in human HCT116 cells xenografted CD1 nude mouse assessed as signs of toxicity at 35 to 150 mg/kg, po administered for 5 days/week for 17 days. It is filed as organism-based, HCT-116. Set-up: dose 35-150 mg/kg, route oral. The conditions noted are these: in vivo. On the technique in general: In xenograft studies the graft and the host belong to different species.

The test system of data set [4] is Mus musculus. Description: Increase of histone H4 cetylation in human HCT116 cells xenografted in CD1 mouse at 35 to 150 mg/kg, po administered for 5 days/week for 17 days by immunohistochemistry. It is filed as functional, organism-based. Particulars: HCT-116. Summed up:
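Xenograft tumours from the oral efficacy study were collected 2 h after the last dose. They were formalin-fixed, paraffin-embedded, unmasked in TEG buffer pH 9, treated 5 min with 3% H2O2, and incubated overnight at 4 °C with anti-acetyl-histone H4. Staining was developed by HRP detection with hematoxylin counterstain. Positive cells and signal intensity were compared with vehicle.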

For data set [5], the target named is Histone deacetylase 4 (Homo sapiens, UniProt P56524). The experiment in a line: Inhibition of HDAC4 using carboxyfluorescein-labeled peptide as substrate after 17 hrs by fluorescence assay. Summed up:
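Stopped with HEPES/0.08% SDS. Substrate and product separated electrophoretically, read by green fluorescence. Duplicates. IC50 from 12-point concentration-response curves by nonlinear regression. Run by contract lab.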

The test system of data set [6] is Mus musculus. Description: Toxicity in human HCT116 cells xenografted CD1 nude mouse assessed as change in body weight at 35 to 150 mg/kg, po administered for 5 days/week for 17 days. Format: organism-based, HCT-116. Also on record: dose 35-150 mg/kg, route oral. The conditions noted are these: in vivo.
Data set [7] is described as follows: AUC (0 to infinity) in CD1 mouse at 5 mg/kg, iv. The conditions noted are these: plasma. It is filed as ADME, organism-based. Set-up: time infinity, dose 5 mg/kg, route intravenous. Summed up: as §1
Data set [8] in a line: Cmax in CD1 mouse at 5 mg/kg, iv. The conditions noted are these: in vivo. Also on record: dose 5 mg/kg, route intravenous. It is filed as ADME, organism-based. Summed up: as §1
Data set [9] in a line: Cmax in CD1 mouse at 15 mg/kg, po. Format: ADME, organism-based. Set-up: dose 15 mg/kg, route oral. Particulars: in vivo. Summed up:
as §1

In data set [10] the target is T1, Histone deacetylase 8 (Homo sapiens, UniProt Q9BY41).
T1 sequence (Q9BY41 whole entry): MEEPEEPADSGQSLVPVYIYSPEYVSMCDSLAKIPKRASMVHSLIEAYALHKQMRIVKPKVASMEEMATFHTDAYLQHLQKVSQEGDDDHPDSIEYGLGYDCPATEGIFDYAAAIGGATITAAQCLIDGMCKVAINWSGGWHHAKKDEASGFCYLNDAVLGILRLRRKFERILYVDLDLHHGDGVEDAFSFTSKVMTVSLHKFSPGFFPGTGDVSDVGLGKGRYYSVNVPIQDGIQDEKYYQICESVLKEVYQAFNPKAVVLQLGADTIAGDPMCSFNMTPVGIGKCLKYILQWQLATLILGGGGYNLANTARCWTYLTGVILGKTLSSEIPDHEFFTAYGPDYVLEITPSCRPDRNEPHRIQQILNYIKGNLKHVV
Description: Inhibition of HDAC8 using carboxyfluorescein-labeled peptide as substrate after 17 hrs by fluorescence assay. Summed up:
(§2)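 Purified HDAC isoforms incubated with compound and 1 μM carboxyfluorescein-labelled peptide for 17 h at 25 °C. Reaction stopped with HEPES/0.08% SDS. Substrate and product separated electrophoretically and read by fluorescence. Run in duplicate. IC50 from 12-point curves by nonlinear regression.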

Data set [11] has as its system HCT-116. Description: Antitumor activity against human HCT116 cells xenografted in po dosed CD1 nude mouse assessed as reduced tumor volume administered for 5 days/week for 17 days. It is filed as functional, organism-based. Summed up:
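Female CD-1 nude mice bearing subcutaneous flank HCT-116 tumours (5 × 10⁶ cells injected). Dosing began at about 100 mm³ tumour volume. Given orally at 35–150 mg/kg in water with 5% DMSO and 9.5% encapsin, 5 days/week for 17 days. Tumour volume tracked against vehicle controls. T/C = mean relative tumour volume treated / control.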

In data set [12] the target is Histone deacetylase 1 (Homo sapiens, UniProt Q13547). Description: Inhibition of HDAC1 using carboxyfluorescein-labeled peptide as substrate after 17 hrs by fluorescence assay. Summed up: as §2
For data set [13], the system named is HCT-116. The experiment in a line: Cell cycle arrest in human HCT116 cells assessed as decrease in G2/M phase cells at 0.3 uM after 24 hrs by flow cytometry. It is filed as functional, cell-based. Summed up: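 HCT-116 cells treated for 24 h at several concentrations. Harvested, fixed in 70% ethanol at -20 °C, RNase treated (1 mg/mL), stained with propidium iodide. DNA content measured by flow cytometry to give phase distribution, including the subG1 population.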
(In general: A flow cytometer gives signals particle by particle.)

Histone deacetylase 1, sequence (Q13547 whole entry): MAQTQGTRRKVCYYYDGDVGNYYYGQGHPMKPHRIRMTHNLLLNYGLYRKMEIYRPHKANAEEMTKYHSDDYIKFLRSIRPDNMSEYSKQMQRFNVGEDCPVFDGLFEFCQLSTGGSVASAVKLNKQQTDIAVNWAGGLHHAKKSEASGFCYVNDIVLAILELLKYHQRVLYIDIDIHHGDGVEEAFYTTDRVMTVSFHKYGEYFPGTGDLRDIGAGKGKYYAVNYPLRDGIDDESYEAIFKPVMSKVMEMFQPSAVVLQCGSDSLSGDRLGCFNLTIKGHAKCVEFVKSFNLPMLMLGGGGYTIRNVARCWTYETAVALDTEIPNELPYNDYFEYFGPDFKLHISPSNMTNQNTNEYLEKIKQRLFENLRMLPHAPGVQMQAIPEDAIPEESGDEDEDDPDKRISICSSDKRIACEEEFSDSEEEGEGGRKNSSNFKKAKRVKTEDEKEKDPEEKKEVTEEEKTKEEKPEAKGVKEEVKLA
Histone deacetylase 4, sequence (P56524 whole entry): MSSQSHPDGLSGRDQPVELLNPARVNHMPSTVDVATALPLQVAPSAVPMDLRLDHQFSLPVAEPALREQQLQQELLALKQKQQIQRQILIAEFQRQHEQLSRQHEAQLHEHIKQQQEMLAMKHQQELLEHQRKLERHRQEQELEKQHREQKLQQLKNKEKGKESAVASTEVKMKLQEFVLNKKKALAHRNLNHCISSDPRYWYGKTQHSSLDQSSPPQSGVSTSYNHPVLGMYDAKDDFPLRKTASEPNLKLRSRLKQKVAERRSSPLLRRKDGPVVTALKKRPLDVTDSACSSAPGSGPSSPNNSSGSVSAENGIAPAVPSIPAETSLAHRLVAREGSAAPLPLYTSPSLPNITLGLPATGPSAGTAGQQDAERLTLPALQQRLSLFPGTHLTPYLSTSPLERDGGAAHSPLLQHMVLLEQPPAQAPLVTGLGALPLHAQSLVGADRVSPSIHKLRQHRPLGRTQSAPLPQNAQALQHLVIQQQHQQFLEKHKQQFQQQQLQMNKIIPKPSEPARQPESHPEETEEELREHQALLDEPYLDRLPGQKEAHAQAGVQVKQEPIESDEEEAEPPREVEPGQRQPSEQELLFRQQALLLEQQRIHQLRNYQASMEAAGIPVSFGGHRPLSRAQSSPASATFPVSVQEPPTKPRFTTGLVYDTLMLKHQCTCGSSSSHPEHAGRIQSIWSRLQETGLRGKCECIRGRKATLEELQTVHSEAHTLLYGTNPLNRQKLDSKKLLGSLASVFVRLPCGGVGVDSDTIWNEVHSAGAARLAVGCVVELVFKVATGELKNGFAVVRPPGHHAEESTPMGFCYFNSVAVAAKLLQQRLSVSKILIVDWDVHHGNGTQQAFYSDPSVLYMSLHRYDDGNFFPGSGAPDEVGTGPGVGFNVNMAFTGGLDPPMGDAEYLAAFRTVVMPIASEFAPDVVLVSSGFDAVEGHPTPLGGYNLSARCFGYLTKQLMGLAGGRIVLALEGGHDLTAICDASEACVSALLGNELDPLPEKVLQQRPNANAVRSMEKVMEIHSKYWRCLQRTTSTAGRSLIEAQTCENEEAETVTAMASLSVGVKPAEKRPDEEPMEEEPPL

In general, Tmax refers to the time from dosing to the highest level. As usually defined, the IC50 is the concentration needed to halve the response being measured. A high value points to a need for much substance. Broadly, the AUC(0-inf) is total exposure, with the tail of the curve extrapolated. Read a high AUC(0-inf) as more exposure. What is called Cmax is the peak of the concentration-time curve. `O=C(/C=C/c1ccc2c(c1)C(=O)CC1(CCN(Cc3ccccc3)CC1)O2)NO`: the time to peak (Tmax) in data set [1] worked out at 0.25 h. Further, the half-life in [2] was 8.4 h. Moreover, the Activity entry in [3] is “Non-toxic”; in [6] it was “Non-toxic”; in data set [11] it was “Dose-dependent effect”. The outcome in [4] and in [13] was Active. Further, the IC50 in data set [5] turned out to be 0.127 µM; in [10] it was 1.76 µM; in data set [12], 0.0938 µM. Moreover, the AUC(0-inf) in data set [7] is 847 ng·h/mL. Moreover, the figures for the maximum concentration (Cmax) in [8] and in data set [9] were 12.5 µM and 0.823 µM, respectively.
